Key:
[1] = molecular target: Cyclin-dependent kinase 5/CDK5 activator 1 (Homo sapiens) (UniProt Q00535+Q15078); experiment: Inhibition of GST-CDK5/p25 expressed in Escherichia coli assessed as residual enzyme activity at 10 uM
HL-60 [2] = experiment: Antiproliferative activity against human HL60 cells at 10 uM after 72 hrs by MTS assay; assay type: functional; conditions: HL-60, 72 h
How it was run: (§1)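 Cells kept in Glutamax RPMI with 10% fetal calf serum, penicillin and streptomycin, at 37 °C in 5% CO2. Plated at 500–800 cells/well and left 24 h before adding compound in DMSO (10^-6 or 10^-5 M final). Exposure was continuous for 72 h, then MTS read-out at 490 nm, in triplicate. Percent inhibition was taken from absorbance versus control wells after blank subtraction.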

Sus scrofa [3] = organism: Sus scrofa; experiment: Inhibition of pig CK1 assessed as residual enzyme activity at 10 uM
K562 [4] = experiment: Antiproliferative activity against human K562 cells at 1 uM after 72 hrs by MTS assay; assay type: functional; conditions: K562, 72 h; how it was run: as §1
[5] = molecular target: Dual specificity tyrosine-phosphorylation-regulated kinase 1A (Rattus norvegicus) (UniProt Q63470); experiment: Inhibition of rat GST-fused Dyrk1a expressed in Escherichia coli assessed as residual enzyme activity at 10 uM
Sus scrofa [6] = organism: Sus scrofa; experiment: Inhibition of pig GSK3 assessed as residual enzyme activity at 10 uM
HL-60 [7] = experiment: Antiproliferative activity against human HL60 cells at 1 uM after 72 hrs by MTS assay; assay type: functional; conditions: HL-60, 72 h; how it was run: as §1
K562 [8] = experiment: Antiproliferative activity against human K562 cells at 10 uM after 72 hrs by MTS assay; assay type: functional; conditions: K562, 72 h; how it was run: as §1
HL-60 [9] = experiment: Antiproliferative activity against human HL60 cells at 0.25 nM after 72 hrs by MTS assay; assay type: functional; conditions: HL-60, 72 h
K562 [10] = experiment: Antiproliferative activity against human K562 cells at 0.25 nM after 72 hrs by MTS assay; assay type: functional; conditions: K562, 72 h

Sequence of Cyclin-dependent kinase 5/CDK5 activator 1 (Homo sapiens) (Q00535 whole entry): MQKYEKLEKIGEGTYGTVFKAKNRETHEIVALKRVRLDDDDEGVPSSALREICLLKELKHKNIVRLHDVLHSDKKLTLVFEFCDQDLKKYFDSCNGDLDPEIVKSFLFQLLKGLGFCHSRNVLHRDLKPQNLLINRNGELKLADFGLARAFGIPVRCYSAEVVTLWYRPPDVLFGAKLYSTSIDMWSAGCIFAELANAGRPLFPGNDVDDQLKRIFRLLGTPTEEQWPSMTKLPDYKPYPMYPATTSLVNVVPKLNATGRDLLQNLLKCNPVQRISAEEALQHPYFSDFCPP
Sequence of Cyclin-dependent kinase 5/CDK5 activator 1 (Homo sapiens) (Q15078 99-307 partner limits assumed): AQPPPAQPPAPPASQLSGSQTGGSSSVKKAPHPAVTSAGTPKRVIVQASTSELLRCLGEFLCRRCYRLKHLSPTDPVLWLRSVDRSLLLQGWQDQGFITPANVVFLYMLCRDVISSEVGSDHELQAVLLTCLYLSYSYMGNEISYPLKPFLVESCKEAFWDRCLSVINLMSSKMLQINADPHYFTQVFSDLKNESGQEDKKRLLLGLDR

SMILES	Activity [1]	Activity (Sus scrofa [3])	Activity [5]	Activity (Sus scrofa [6])	inhibition at 10 µM (HL-60 [2])	inhibition at 1 µM (K562 [4])	inhibition at 1 µM (HL-60 [7])	inhibition at 10 µM (K562 [8])	inhibition at 0.00025 µM (HL-60 [9])	inhibition at 0.00025 µM (K562 [10])
CC(=O)OC[C@H]1O[C@@H](N2C(=O)/C(=C3/C(=O)Nc4ccc(C#CCCO)cc43)c3ccccc32)[C@H](OC(C)=O)[C@@H](OC(C)=O)[C@@H]1OC(C)=O	> 65%	> 65%	> 65%	> 65%	8%	2%	0%	33%	–	–
CC(=O)OC[C@H]1O[C@@H](N2C(=O)/C(=C3/C(=O)Nc4ccc(C#CCNC(=O)OCc5ccccc5)cc43)c3ccccc32)[C@H](OC(C)=O)[C@@H](OC(C)=O)[C@@H]1OC(C)=O	> 65%	> 65%	> 65%	> 65%	1%	0%	0%	6%	–	–
CC(=O)OC[C@H]1O[C@@H](N2C(=O)/C(=C3/C(=O)Nc4ncc(C#CCCO)cc43)c3ccccc32)[C@H](OC(C)=O)[C@@H](OC(C)=O)[C@@H]1OC(C)=O	–	–	–	–	0%	5%	0%	10%	–	–
CC(=O)OC[C@H]1O[C@@H](N2C(=O)/C(=C3/C(=O)Nc4ncc(I)cc43)c3cc(Br)ccc32)[C@H](OC(C)=O)[C@@H](OC(C)=O)[C@@H]1OC(C)=O	–	–	–	–	0%	0%	0%	3%	–	–
CC(=O)OC[C@H]1O[C@@H](N2C(=O)/C(=C3/C(=O)Nc4ncc(I)cc43)c3ccccc32)[C@H](OC(C)=O)[C@@H](OC(C)=O)[C@@H]1OC(C)=O	> 65%	> 65%	> 65%	> 65%	1%	0%	0%	47%	–	–
CC(=O)OC[C@H]1O[C@@H](N2C(=O)/C(=C3/C(=O)Nc4ncc(C#CCNC(=O)OCc5ccccc5)cc43)c3cc(Br)ccc32)[C@H](OC(C)=O)[C@@H](OC(C)=O)[C@@H]1OC(C)=O	–	–	–	–	0%	0%	0%	5%	–	–
CC(=O)OC[C@H]1O[C@@H](N2C(=O)/C(=C3/C(=O)Nc4ccc(I)cc43)c3cc(Br)ccc32)[C@H](OC(C)=O)[C@@H](OC(C)=O)[C@@H]1OC(C)=O	> 65%	> 65%	> 65%	> 65%	0%	0%	0%	3%	–	–
CC(=O)O[C@@]12CO[C@@H]1C[C@H](O)[C@@]1(C)C(=O)[C@H](O)C3=C(C)[C@@H](OC(=O)[C@H](O)[C@@H](NC(=O)OC(C)(C)C)c4ccccc4)C[C@@](O)([C@@H](OC(=O)c4ccccc4)[C@H]21)C3(C)C [DOCETAXEL]	–	–	–	–	–	–	–	–	46%	32%

Second part, led by results:

Activity [1]	Activity (Sus scrofa [3])	Activity [5]	Activity (Sus scrofa [6])	SMILES	inhibition at 10 µM (HL-60 [2])	inhibition at 1 µM (K562 [4])	inhibition at 1 µM (HL-60 [7])	inhibition at 10 µM (K562 [8])	inhibition at 0.00025 µM (HL-60 [9])	inhibition at 0.00025 µM (K562 [10])
> 65%	–	> 65%	–	CC(=O)OC[C@H]1O[C@@H](N2C(=O)/C(=C3/C(=O)Nc4ncc(Br)cc43)c3ccccc32)[C@H](OC(C)=O)[C@@H](OC(C)=O)[C@@H]1OC(C)=O	–	–	–	–	–	–
> 65%	–	> 65%	–	CC(=O)OC[C@H]1O[C@@H](N2C(=O)/C(=C3/C(=O)Nc4ccc(I)cc43)c3ccccc32)[C@H](OC(C)=O)[C@@H](OC(C)=O)[C@@H]1OC(C)=O	–	–	–	–	–	–
> 65%	> 65%	> 65%	> 65%	CC(=O)OC[C@H]1O[C@@H](N2C(=O)/C(=C3/C(=O)Nc4ncc(C#CCNC(=O)OCc5ccccc5)cc43)c3ccccc32)[C@H](OC(C)=O)[C@@H](OC(C)=O)[C@@H]1OC(C)=O	11%	4%	0%	59%	–	–
> 65%	> 65%	> 65%	> 65%	CC(=O)OC[C@H]1O[C@@H](N2C(=O)/C(=C3/C(=O)Nc4ncc(Br)cc43)c3cc(Br)ccc32)[C@H](OC(C)=O)[C@@H](OC(C)=O)[C@@H]1OC(C)=O	0%	3%	0%	4%	–	–
> 65%	> 65%	> 65%	> 65%	CC(=O)OC[C@H]1O[C@@H](N2C(=O)/C(=C3/C(=O)Nc4ccc(C#CCNC(=O)OCc5ccccc5)cc43)c3cc(Br)ccc32)[C@H](OC(C)=O)[C@@H](OC(C)=O)[C@@H]1OC(C)=O	0%	1%	0%	2%	–	–
